# Assay results reported in article PMC8923172 (Antimicrobial Agents and Chemotherapy, 2022).
# Marks after values point to notes of the source that are not given here. Residues, ends and D or L forms follow the SMILES beside them.
# Tests used:
# [1] = Coagulation in cynomolgus monkeys at the end of treatment; assay type: in vivo; conditions: median (IQR)
# Outline: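 GLP 10-day study in male and female cynomolgus monkeys (n = 3-5/sex/group) dosed once daily with 0 (placebo), 5, 10 or 15 mg/kg test compound by i.v. infusion over 60 ± 5 min. Hematology, serum chemistry and coagulation were taken at end of treatment and reported as median (IQR). Dose groups were compared by Kruskal-Wallis with Dunn's multiple comparison test.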
# [2] = Single-dose i.v. pharmacokinetics in a vervet; assay type: in vivo, vervet/African green monkey (Chlorocebus aethiops sabaeus); conditions: 3 mg/kg single i.v. bolus, n=1
# Outline: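 Adult male vervet given a single 3 mg/kg i.v. bolus of test compound. Blood was sampled at 0.5, 1, 4, 8, 24, 48, 72, 96, 120 and 192 h. Clarified plasma was diluted 1:10 into 5% formic acid-5% acetonitrile and quantified by UPLC with photodiode array detection. Noncompartmental analysis used nominal times; λz was fitted over up to the last four log-linear points.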
# [3] = in vivo; conditions: Sprague-Dawley, rat, iv
# [4] = Serum biochemistry of rats at the end of treatment; assay type: in vivo, Sprague-Dawley rats; conditions: female, median (IQR)
smiles,measurement,setting,value
"CC[C@H](C)[C@@H]1NC(=O)[C@@H]2CSSC[C@H](NC(=O)[C@H](CCCNC(=N)N)NC(=O)[C@@H]3CSSC[C@H](NC1=O)C(=O)N[C@@H]([C@@H](C)O)C(=O)N[C@@H](CCCNC(=N)N)C(=O)NCC(=O)N[C@@H](Cc1ccccc1)C(=O)N3)C(=O)N[C@@H](CC(C)C)C(=O)N[C@H]1CSSC[C@H](NC(=O)[C@H](C(C)C)NC(=O)CNC(=O)[C@H](CCCNC(=N)N)NC(=O)[C@H](CCCNC(=N)N)NC1=O)C(=O)N[C@@H](CCCNC(=N)N)C(=O)N2 [RTD-1, Rhesus theta (θ) defensin-1] (HELM PEPTIDE1{G.F.C.R.C.L.C.R.R.G.V.C.R.C.I.C.T.R}$PEPTIDE1,PEPTIDE1,3:R3-16:R3|PEPTIDE1,PEPTIDE1,5:R3-14:R3|PEPTIDE1,PEPTIDE1,7:R3-12:R3|PEPTIDE1,PEPTIDE1,1:R1-18:R2$$$V2.0)",APTT,"[1]; female, 5 mg/kg",22.40 (2.05) s
same,Fibrinogen,"[1]; female, 5 mg/kg",238.00 (40.50) mg/dL
same,PT,"[1]; female, 5 mg/kg",12.20 (0.25) s
same,APTT,"[1]; female, 10 mg/kg",20.80 (0.55) s
same,Fibrinogen,"[1]; female, 10 mg/kg",294.00 (7.50) mg/dL
same,PT,"[1]; female, 10 mg/kg",11.80 (0.25) s
same,APTT,"[1]; female, 15 mg/kg",22.60 (0.90) s
same,Fibrinogen,"[1]; female, 15 mg/kg",300.00 (57.00)^d mg/dL
same,PT,"[1]; female, 15 mg/kg",12.30 (0.50) s
same,APTT,"[1]; male, 5 mg/kg",21.60 (0.80) s
same,Fibrinogen,"[1]; male, 5 mg/kg",306.00 (49.50) mg/dL
same,PT,"[1]; male, 5 mg/kg",12.00 (0.55) s
same,APTT,"[1]; male, 10 mg/kg",21.10 (0.45) s
same,Fibrinogen,"[1]; male, 10 mg/kg",285.00 (22.50) mg/dL
same,PT,"[1]; male, 10 mg/kg",12.00 (0.25) s
same,APTT,"[1]; male, 15 mg/kg",22.10 (1.65) s
same,Fibrinogen,"[1]; male, 15 mg/kg",336.00 (114.00) mg/dL
same,PT,"[1]; male, 15 mg/kg",12.25 (0.83) s
same,AUCτ,[2],"21,949 ng · h/mL"
same,CL,[2],2.27 mL/min/kg
same,MRT,[2],4.71 h
same,Vss,[2],0.639 L/kg
same,λz,[2],0.204 h⁻¹
same,"mortality (found dead day 15, determined unrelated to treatment)",5 mg/kg/day,1 out of 16
same,LOAEL,i.v.,20 mg/kg
same,NOAEL,i.v. once daily x7 days,10 mg/kg/day
same,"acute, treatment-related mortality","single i.v. 20 mg/kg, day 1",5 out of 12
same,Vd,"[3]; both, 20 mg/kg",0.756 L/kg
same,level at 600 h,"[3]; female, 10 mg/kg",12.5 ng/mL
same,A/G,[4]; 5 mg/kg/day,2.1 (0.2)
same,ALP,[4]; 5 mg/kg/day,92.0 (21.0) U/L
same,ALT,[4]; 5 mg/kg/day,35.0 (7.0) U/L
same,AST,[4]; 5 mg/kg/day,139.0 (35.0) U/L
same,Albumin,[4]; 5 mg/kg/day,3.9 (0.3) g/dL
same,CK,[4]; 5 mg/kg/day,792.0 (198.0) U/L
same,Calcium,[4]; 5 mg/kg/day,9.8 (0.2) mg/dL
same,Chloride,[4]; 5 mg/kg/day,105.0 (2.0) mmol/L
same,Cholesterol,[4]; 5 mg/kg/day,55.0 (15.0) mg/dL
same,Creatinine,[4]; 5 mg/kg/day,0.3 (0.0) mg/dL
same,GGT,[4]; 5 mg/kg/day,0.0 (0.0) U/L
same,Globulin,[4]; 5 mg/kg/day,1.8 (0.1) g/dL
same,Glucose,[4]; 5 mg/kg/day,97.0 (16.0) mg/dL
same,Phos,[4]; 5 mg/kg/day,7.3 (0.8) mg/dL
same,Potassium,[4]; 5 mg/kg/day,4.9 (0.4) mmol/L
same,Sodium,[4]; 5 mg/kg/day,143.0 (1.0) mmol/L
same,T-Bil,[4]; 5 mg/kg/day,0.0 (0.0) mg/dL
same,TP,[4]; 5 mg/kg/day,5.8 (0.5) g/dL
same,Triglycerides,[4]; 5 mg/kg/day,25.0 (7.0) mg/dL
same,Urea N,[4]; 5 mg/kg/day,20.0 (2.0) mg/dL
same,A/G,[4]; 10 mg/kg/day,2.2 (0.2)
same,ALP,[4]; 10 mg/kg/day,109.5 (30.5) U/L
same,ALT,[4]; 10 mg/kg/day,32.5 (6.0) U/L
same,AST,[4]; 10 mg/kg/day,122.0 (14.3) U/L
same,Albumin,[4]; 10 mg/kg/day,3.9 (0.1) g/dL
same,CK,[4]; 10 mg/kg/day,473.5 (211.3) U/L
same,Calcium,[4]; 10 mg/kg/day,10.0 (0.3) mg/dL
same,Chloride,[4]; 10 mg/kg/day,105.0 (2.0) mmol/L
same,Cholesterol,[4]; 10 mg/kg/day,55.0 (26.5) mg/dL
same,Creatinine,[4]; 10 mg/kg/day,0.3 (0.0) mg/dL
same,GGT,[4]; 10 mg/kg/day,0.0 (0.0) U/L
same,Globulin,[4]; 10 mg/kg/day,1.8 (0.2) g/dL
same,Glucose,[4]; 10 mg/kg/day,99.0 (5.5) mg/dL
same,Phos,[4]; 10 mg/kg/day,7.1 (0.8) mg/dL
same,Potassium,[4]; 10 mg/kg/day,5.1 (0.5) mmol/L
same,Sodium,[4]; 10 mg/kg/day,142.5 (1.0) mmol/L
same,T-Bil,[4]; 10 mg/kg/day,0.0 (0.0) mg/dL
same,TP,[4]; 10 mg/kg/day,5.7 (0.4) g/dL
same,Triglycerides,[4]; 10 mg/kg/day,26.0 (11.5) mg/dL
same,Urea N,[4]; 10 mg/kg/day,21.0 (1.8) mg/dL
same,A/G,"[4]; 20 mg/kg, day 2","3.0 (0.4)^c^,^d^,^e"
same,ALP,"[4]; 20 mg/kg, day 2","142.0 (34.5)^d^,^e U/L"
same,ALT,"[4]; 20 mg/kg, day 2","62.0 (28.5)^c^,^d^,^e U/L"
same,AST,"[4]; 20 mg/kg, day 2","397.0 (345.5)^d^,^e U/L"
same,Albumin,"[4]; 20 mg/kg, day 2","3.0 (0.6)^d^,^e g/dL"
